Data taken from ChEMBL document CHEMBL4680108, “Ancistrolikokine E, a 5,8'-Coupled Naphthylisoquinoline Alkaloid, Eliminates the Tolerance of Cancer Cells to Nutrition Starvation by Inhibition of the Akt/mTOR/Autophagy Signaling Pathway” (2018).
Activity calls are given as the source filed them. The calls are words filed in the database; no cut-off is given here.

Legend:
PANC-1 [1] = experiment: Induction of apoptosis in human PANC-1 cells cultured in nutrient-deprived medium assessed as inhibition of Bcl-xl measured after 6 hrs by Western blot analysis; format: functional, cell-based; conditions: dose 2.5-40 µM
Summary of the method: (§1)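 PANC-1 cells in NDM or DMEM exposed to compound at different concentrations for 6 h, then immunoblotted for Bcl-2, Bcl-xL and caspase-3.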

PANC-1 [2] = experiment: Induction of apoptosis in human PANC-1 cells cultured in nutrient-deprived medium assessed as inhibition of caspase-3 measured after 6 hrs by Western blot analysis; format: functional, cell-based; conditions: dose 2.5-40 µM; summary of the method: as §1
PANC-1 [3] = experiment: Induction of apoptosis in human PANC-1 cells cultured in nutrient-deprived medium assessed as induction of active caspase-3 cleavage at 2.5 to 40 uM measured after 6 hrs by Western blot analysis; format: functional, cell-based; conditions: dose 2.5-40 µM; summary of the method: as §1
PANC-1 [4] = experiment: Inhibition of Akt/mTOR signaling pathway in human PANC-1 cells cultured in nutrient-deprived medium assessed as decrease in phosphorylated Akt level at S473 residue measured after 6 hrs by Western blot analysis; format: cell-based; conditions: dose 2.5-40 µM
Summary of the method: (§2)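 Western blot of PANC-1 cells exposed to compound at different concentrations for 6 h in NDM or DMEM. Probed for total and phosphorylated Akt and mTOR and for GβL. Band levels compared with untreated control cells in NDM.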

PANC-1 [5] = experiment: Inhibition of Akt/mTOR signaling pathway in human PANC-1 cells cultured in nutrient-deprived medium assessed as decrease in total Akt level measured after 6 hrs by Western blot analysis; format: cell-based; conditions: dose 2.5-40 µM; summary of the method: as §2
PANC-1 [6] = experiment: Inhibition of Akt/mTOR signaling pathway in human PANC-1 cells cultured in nutrient-deprived medium assessed as decrease in phosphorylated mTOR level at S2448 residue measured after 6 hrs by Western blot analysis; format: cell-based; conditions: dose 2.5-40 µM; summary of the method: as §2
PANC-1 [7] = experiment: Inhibition of Akt/mTOR signaling pathway in human PANC-1 cells cultured in nutrient-deprived medium assessed as decrease in total mTOR level measured after 6 hrs by Western blot analysis; format: cell-based; conditions: dose 2.5-40 µM; summary of the method: as §2
PANC-1 [8] = experiment: Inhibition of Akt/mTOR signaling pathway in human PANC-1 cells cultured in nutrient-deprived medium assessed as decrease in GbetaL level measured after 6 hrs by Western blot analysis; format: cell-based; conditions: dose 2.5-40 µM; summary of the method: as §2
PANC-1 [9] = experiment: Inhibition of Akt/mTOR signaling pathway in human PANC-1 cells cultured in nutrient-deprived medium assessed as decrease in phosphorylated Akt level at S473 residue at 20 uM measured after 6 hrs by Western blot analysis relative to control; format: cell-based; summary of the method: as §2
PANC-1 [10] = experiment: Inhibition of Akt/mTOR signaling pathway in human PANC-1 cells cultured in nutrient-deprived medium assessed as decrease in phosphorylated Akt level at S473 residue at 40 uM measured after 6 hrs by Western blot analysis relative to control; format: cell-based; summary of the method: as §2
PANC-1 [11] = experiment: Inhibition of Akt/mTOR signaling pathway in human PANC-1 cells cultured in nutrient-deprived medium assessed as decrease in total Akt level at 20 uM measured after 6 hrs by Western blot analysis relative to control; format: cell-based; summary of the method: as §2
PANC-1 [12] = experiment: Inhibition of Akt/mTOR signaling pathway in human PANC-1 cells cultured in nutrient-deprived medium assessed as decrease in total Akt level at 40 uM measured after 6 hrs by Western blot analysis relative to control; format: cell-based; summary of the method: as §2
PANC-1 [13] = experiment: Inhibition of Akt/mTOR signaling pathway in human PANC-1 cells cultured in nutrient-deprived medium assessed as decrease in phosphorylated mTOR level at S2448 residue at 40 uM measured after 6 hrs by Western blot analysis relative to control; format: cell-based; summary of the method: as §2
PANC-1 [14] = experiment: Inhibition of Akt/mTOR signaling pathway in human PANC-1 cells cultured in nutrient-deprived medium assessed as decrease in total mTOR level at 40 uM measured after 6 hrs by Western blot analysis relative to control; format: cell-based; summary of the method: as §2
PANC-1 [15] = experiment: Inhibition of autophagy in human PANC-1 cells cultured in nutrient-deprived medium assessed as inhibition of Beclin-1 expression after 6 hrs by Western blot analysis; format: functional, cell-based; conditions: dose 2.5-40 µM
PANC-1 [16] = experiment: Inhibition of autophagy in human PANC-1 cells cultured in nutrient-deprived medium assessed as inhibition of Atg5 expression after 6 hrs by Western blot analysis; format: functional, cell-based; conditions: dose 2.5-40 µM
PANC-1 [17] = experiment: Inhibition of autophagy in human PANC-1 cells cultured in nutrient-deprived medium assessed as inhibition of Atg12 expression after 6 hrs by Western blot analysis; format: functional, cell-based; conditions: dose 2.5-40 µM
PANC-1 [18] = experiment: Inhibition of autophagy in human PANC-1 cells cultured in nutrient-deprived medium assessed as inhibition of LC3-1 expression after 6 hrs by Western blot analysis; format: functional, cell-based; conditions: dose 2.5-40 µM
PANC-1 [19] = experiment: Inhibition of autophagy in human PANC-1 cells cultured in nutrient-deprived medium assessed as inhibition of LC3-2 expression after 6 hrs by Western blot analysis; format: functional, cell-based; conditions: dose 2.5-40 µM
PANC-1 [20] = experiment: Inhibition of autophagy in human PANC-1 cells cultured in nutrient-deprived medium assessed as inhibition of LC3-1 expression at 40 uM after 6 hrs in presence of chloroquine by Western blot analysis; format: functional, cell-based
PANC-1 [21] = experiment: Inhibition of autophagy in human PANC-1 cells cultured in nutrient-deprived medium assessed as inhibition of LC3-2 expression at 40 uM after 6 hrs in presence of chloroquine by Western blot analysis; format: functional, cell-based
PANC-1 [22] = experiment: Inhibition of autophagy in human PANC-1 cells cultured in nutrient-deprived medium after 6 hrs by MDC-staining based fluorescence microscopy analysis; format: functional, cell-based; conditions: dose 40.0 µM
Summary of the method: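 PANC-1 cells under nutrient starvation given monodansylcadaverine with or without compound for 6 h. Autolysosome fluorescence viewed in fluorescence and phase-contrast modes.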

PANC-1 [23] = experiment: Inhibition of autophagy in human PANC-1 cells cultured in nutrient-deprived medium assessed as inhibition of LC3-2 expression at 40 uM after 6 hrs in presence of chloroquine by Western blot analysis relative to control; format: functional, cell-based

## COc1cc(OC)c(-c2ccc(O)c3c(OC)cc(C)cc23)c2c1C(C)=N[C@H](C)C2
PANC-1 [1]
  inhibition: Active
PANC-1 [2]
  inhibition: Active
PANC-1 [3]
  Activity: inactive
PANC-1 [4]
  inhibition: Dose-dependent effect
PANC-1 [5]
  inhibition: Dose-dependent effect
PANC-1 [6]
  inhibition: Dose-dependent effect
PANC-1 [7]
  inhibition: Dose-dependent effect
PANC-1 [8]
  inhibition: Dose-dependent effect
PANC-1 [9]
  inhibition: 65%
PANC-1 [10]
  inhibition: 99%
PANC-1 [11]
  inhibition: 48%
PANC-1 [12]
  inhibition: 86%
PANC-1 [13]
  inhibition: 92%
PANC-1 [14]
  inhibition: 100%
PANC-1 [15]
  inhibition: Dose-dependent effect
PANC-1 [16]
  inhibition: Dose-dependent effect
PANC-1 [17]
  inhibition: Dose-dependent effect
PANC-1 [18]
  inhibition: Dose-dependent effect
PANC-1 [19]
  inhibition: Dose-dependent effect
PANC-1 [20]
  inhibition: Active
PANC-1 [21]
  inhibition: Active
PANC-1 [22]
  inhibition: Active
PANC-1 [23]
  inhibition: Active
